In BindingDB's records for doi:10.1016/j.bmc.2012.09.049 (University of Copenhagen, 2012) one finds IC50 data, which are given here for 4 compounds.

Assay [1] has as its target T1, Excitatory amino acid transporter 3 (Homo sapiens, UniProt P43005).
T1 sequence (P43005 whole entry): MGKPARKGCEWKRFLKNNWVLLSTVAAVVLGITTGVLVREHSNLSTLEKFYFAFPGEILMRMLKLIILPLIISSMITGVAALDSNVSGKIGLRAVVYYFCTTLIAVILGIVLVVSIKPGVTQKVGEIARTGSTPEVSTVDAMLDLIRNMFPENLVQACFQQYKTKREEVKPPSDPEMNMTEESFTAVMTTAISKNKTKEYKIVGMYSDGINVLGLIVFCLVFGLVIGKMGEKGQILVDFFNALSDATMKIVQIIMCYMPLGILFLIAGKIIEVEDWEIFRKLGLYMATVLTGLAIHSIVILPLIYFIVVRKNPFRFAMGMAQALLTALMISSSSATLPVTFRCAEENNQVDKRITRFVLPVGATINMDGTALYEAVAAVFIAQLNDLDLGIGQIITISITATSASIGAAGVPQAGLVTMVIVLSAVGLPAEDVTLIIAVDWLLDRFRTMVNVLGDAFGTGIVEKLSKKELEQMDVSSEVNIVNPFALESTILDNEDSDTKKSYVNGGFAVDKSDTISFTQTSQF
In words: Inhibition of [3H]-D-aspartate uptake at human EAAT3 expressed in HEK293 cells after 6 mins by scintillation counting. In a few lines: (§1)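 Each transporter subtype stably expressed in its own HEK293 cell line. Inhibitor potency measured as block of [³H]-D-aspartate uptake into these cells and reported as IC₅₀ values.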

The target of assay [2] is Excitatory amino acid transporter 1 (Homo sapiens, UniProt P43003). In words: Inhibition of [3H]-D-aspartate uptake at human EAAT1 expressed in HEK293 cells after 6 mins by scintillation counting. An outline of the steps: as §1
Sequence of Excitatory amino acid transporter 1 (P43003 whole entry): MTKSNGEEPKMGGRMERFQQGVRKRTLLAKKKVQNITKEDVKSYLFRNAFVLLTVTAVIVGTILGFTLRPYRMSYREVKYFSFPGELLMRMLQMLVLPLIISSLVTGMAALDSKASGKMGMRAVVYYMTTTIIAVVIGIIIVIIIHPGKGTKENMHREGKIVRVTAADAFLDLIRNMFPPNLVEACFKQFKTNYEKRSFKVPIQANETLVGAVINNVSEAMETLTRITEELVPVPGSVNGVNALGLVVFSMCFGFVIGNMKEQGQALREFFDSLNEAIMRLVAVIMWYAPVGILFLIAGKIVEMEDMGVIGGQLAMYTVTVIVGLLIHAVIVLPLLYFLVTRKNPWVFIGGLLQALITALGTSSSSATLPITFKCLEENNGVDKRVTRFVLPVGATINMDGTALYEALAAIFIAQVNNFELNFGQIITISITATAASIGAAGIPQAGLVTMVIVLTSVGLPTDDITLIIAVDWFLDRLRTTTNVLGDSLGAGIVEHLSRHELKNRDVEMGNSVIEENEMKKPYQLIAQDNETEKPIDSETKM
The target in assay [3] is Excitatory amino acid transporter 2 (Homo sapiens, UniProt P43004). In words: Inhibition of [3H]-D-aspartate uptake at human EAAT2 expressed in HEK293 cells after 6 mins by scintillation counting. In a few lines: as §1
Sequence of Excitatory amino acid transporter 2 (P43004 whole entry): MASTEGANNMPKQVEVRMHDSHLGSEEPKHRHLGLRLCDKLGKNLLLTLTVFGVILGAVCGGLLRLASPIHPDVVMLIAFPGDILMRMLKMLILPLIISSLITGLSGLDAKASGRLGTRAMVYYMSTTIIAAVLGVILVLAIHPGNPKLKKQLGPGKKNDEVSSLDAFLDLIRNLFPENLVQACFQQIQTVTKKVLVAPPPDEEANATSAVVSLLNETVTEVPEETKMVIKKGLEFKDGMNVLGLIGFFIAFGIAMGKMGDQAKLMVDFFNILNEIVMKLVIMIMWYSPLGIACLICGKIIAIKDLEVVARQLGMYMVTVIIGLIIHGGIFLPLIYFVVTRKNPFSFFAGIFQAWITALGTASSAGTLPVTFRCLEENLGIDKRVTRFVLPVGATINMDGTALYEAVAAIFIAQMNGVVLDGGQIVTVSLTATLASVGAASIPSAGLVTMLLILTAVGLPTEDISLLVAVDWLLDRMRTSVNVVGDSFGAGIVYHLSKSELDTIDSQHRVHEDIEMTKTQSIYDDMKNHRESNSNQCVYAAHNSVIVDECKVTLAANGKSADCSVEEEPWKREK

The structures appear in SMILES notation. pIC50: −log10 of the molar value. A value given as a limit tells only on which side of the number the result lay.

Turning to `CCN(CC)c1ccc2c(C)c(-c3ccc(C4C5=C(CC(c6ccccc6)CC5=O)OC(=N)C4C#N)cc3)c(=O)oc2c1` (configuration not stated), the pIC50 was < 3.52 in assay [1], < 3.50 in assay [2] and < 3.52 in assay [3].

In the case of `COc1ccc2c(C)c(-c3ccc(C4C5=C(CC(c6ccccc6)CC5=O)OC(=N)C4C#N)cc3)c(=O)oc2c1` (configuration not stated), the figures for the pIC50 in assay [1], in assay [2] and in assay [3] were < 3.52, < 3.50 and < 3.52, respectively.

With `CCN(CC)c1ccc2c(C3C4=C(CC(c5cccc6ccccc56)CC4=O)OC(=N)C3C#N)cc(=O)oc2c1` (configuration not stated), the figures for the pIC50 in assay [1], in assay [2] and in assay [3] were < 3.52, < 3.50 and < 3.52, respectively.

As to `COc1ccc2c(C3C4=C(CC(c5ccccc5)CC4=O)OC(=N)C3C#N)cc(=O)oc2c1` (configuration not stated), the pIC50 in assay [1] is < 3.52; in assay [2] it was < 3.50; in assay [3], < 3.52.

Usually pIC50 stands for the negative decadic logarithm of the IC50, by convention in mol/L. Read a low pIC50 as a large IC50.
